Experimental data published in PMC3313018 (Cancer Chemotherapy and Pharmacology, 2011).
Entries after “also recorded” stand apart in the source; their conditions may differ. Where two headings read alike, the source gives them in different places. Marks after values point to notes of the source that are not given here.

Columns and labels:
[1] = test system: patients with advanced renal cell carcinoma; details: cited from earlier work
[2] = test system: non-Japanese patients with refractory or advanced solid cancer; details: cited from earlier work; for Maximum tolerated dose (MTD): non-Japanese patients ref 10–13
[3] = test system: mTOR; details: in vitro ref 8; cited from earlier work
[4] = test system: sarcoma; details: Phase III sarcoma maintenance study, P = 0.0001, stratified log-rank ref 24; cited from earlier work
[5] = test system: Japanese patients with advanced solid tumors; test: Phase I safety and tolerability: DLTs and adverse events; assay type: in vivo; details: for DLTs / n/N, No. of patients with DLT/No. of patients at the dose level: Cycle 1
How it was run: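 Open-label, single-centre 3+3 escalation, 20 then 40 mg orally (single dose Day 1, then daily 5 days/week from Day 8). DLT window was the first 28-day cycle, counting drug-related Grade 4 neutropenia >5 days, febrile (>38.5°C) Grade 3–4 neutropenia, Grade 4 thrombocytopenia, and Grade 3–4 non-haematologic toxicity with exceptions. Adverse events graded by CTCAE v3.0 over all cycles. Dose intensity <75% excluded from DLT evaluation.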

[6] = test system: metastatic or locally advanced solid tumors; test: Antitumor activity by RECIST version 1.0; assay type: in vivo, Japanese patients
How it was run: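 Exploratory tumour assessment by RECIST v1.0 in refractory metastatic or locally advanced solid tumours. Oral 20 or 40 mg: single dose Day 1, washout ≥6 days, then once daily 5 days on/2 days off on Days 8–28 as inpatients. Later 21-day cycles at 5 days a week until progression or unacceptable toxicity.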

[7] = Whole blood and plasma pharmacokinetics; assay type: in vivo, Japanese patients
How it was run: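 Cycle 1, oral 20 or 40 mg. Whole blood and plasma sampled predose and 0.5–168 h after the Day 1 dose, predose on Days 15, 18, 22 and 23, and predose to 24 h on Day 26; assayed by HPLC-MS/MS. Tmax, Cmax and Ctrough taken by inspection. […] Accumulation (Day 26/Day 1) from a linear mixed effects model on ln values.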

[8] = test system: human tumor cell lines; details: in vitro ref 8; cited from earlier work
[9] = All patients (n = 13), all cycles
[10] = all patients (n = 13), all cycles

## CO[C@H]1C[C@@H]2CC[C@@H](C)[C@@](O)(O2)C(=O)C(=O)N2CCCC[C@H]2C(=O)O[C@H]([C@H](C)C[C@@H]2CC[C@@H](OCCO)[C@H](OC)C2)CC(=O)[C@H](C)/C=C(\C)[C@@H](O)[C@@H](OC)C(=O)[C@H](C)C[C@H](C)/C=C/C=C/C=C/1C [everolimus]
[1]; Japanese patients with advanced renal cell carcinoma ref 18
  Incidence of pneumonitis: 27%
[1]; patients with renal cell carcinoma overall ref 18
  Incidence of pneumonitis, overall rate: 11%

## CO[C@H]1C[C@@H]2CC[C@@H](C)[C@@](O)(O2)C(=O)C(=O)N2CCCC[C@H]2C(=O)O[C@H]([C@H](C)C[C@@H]2CC[C@@H](OP(C)(C)=O)[C@H](OC)C2)CC(=O)[C@H](C)/C=C(\C)[C@@H](O)[C@@H](OC)C(=O)[C@H](C)C[C@H](C)/C=C/C=C/C=C/1C [ridaforolimus, Ridaforolimus]
[2]; 40 mg daily, five times a week, non-Japanese patients ref 17
  DLTs: stomatitis and fatigue
[2]; daily regimen
  Maximum tolerated dose (MTD): 10 mg
[2]; once daily, five-times-a-week regimen
  Maximum tolerated dose (MTD): 40 mg
[3]
  Effect on mTOR activity, in words: inhibited mTOR activity
[4]
  Hazard ratio for progression-free survival vs placebo: 0.72
[5]; 20 mg (n = 7), all cycles
  Anorexia, drug-related adverse event, Grades 1–2, no. of patients: 2
  Constipation, drug-related adverse event, Grades 1–2, no. of patients: 3
  Fatigue, drug-related adverse event, Grades 1–2, no. of patients: 1
  Hypercholesterolemia, drug-related adverse event, Grades 1–2, no. of patients: 3
  Hyperglycemia, drug-related adverse event, Grades 1–2, no. of patients: 2
  Hypertriglyceridemia, drug-related adverse event, Grades 1–2, no. of patients: 5
  Hypoalbuminemia, drug-related adverse event, Grades 1–2, no. of patients: 2
  Interstitial pneumonitis, drug-related adverse event, Grades 1–2, no. of patients: 1
  Interstitial pneumonitis, drug-related adverse event, Grades 3–4, no. of patients: 0
  Leukopenia, drug-related adverse event, Grades 1–2, no. of patients: 1
  Leukopenia, drug-related adverse event, Grades 3–4, no. of patients: 1
  Neutropenia, drug-related adverse event, Grades 1–2, no. of patients: 1
  Neutropenia, drug-related adverse event, Grades 3–4, no. of patients: 2
  Proteinuria, drug-related adverse event, Grades 1–2, no. of patients: 3
  Stomatitis, drug-related adverse event, Grades 3–4, no. of patients: 1
  Thrombocytopenia, drug-related adverse event, Grades 1–2, no. of patients: 2
[5]; 40 mg (n = 6), all cycles
  Anemia, drug-related adverse event, Grades 1–2, no. of patients: 3
  Anemia, drug-related adverse event, Grades 3–4, no. of patients: 3
  Anorexia, drug-related adverse event, Grades 1–2, no. of patients: 2
  Anorexia, drug-related adverse event, Grades 3–4, no. of patients: 1
  Constipation, drug-related adverse event, Grades 1–2, no. of patients: 1
  Fatigue, drug-related adverse event, Grades 1–2, no. of patients: 3
  Hypercholesterolemia, drug-related adverse event, Grades 1–2, no. of patients: 3
  Hyperglycemia, drug-related adverse event, Grades 1–2, no. of patients: 2
  Hyperglycemia, drug-related adverse event, Grades 3–4, no. of patients: 1
  Hypertriglyceridemia, drug-related adverse event, Grades 1–2, no. of patients: 4
  Hypoalbuminemia, drug-related adverse event, Grades 1–2, no. of patients: 3
  Interstitial pneumonitis, drug-related adverse event, Grades 1–2, no. of patients: 3
  Interstitial pneumonitis, drug-related adverse event, Grades 3–4, no. of patients: 0
  Leukopenia, drug-related adverse event, Grades 1–2, no. of patients: 2
  Loss of body weight, drug-related adverse event, Grades 1–2, no. of patients: 4
  Neutropenia, drug-related adverse event, Grades 1–2, no. of patients: 1
  Proteinuria, drug-related adverse event, Grades 1–2, no. of patients: 3
  Rash, drug-related adverse event, Grades 1–2, no. of patients: 2
  Rash, drug-related adverse event, Grades 3–4, no. of patients: 1
  Stomatitis, drug-related adverse event, Grades 1–2, no. of patients: 6
  Thrombocytopenia, drug-related adverse event, Grades 1–2, no. of patients: 3
[5]; 13 patients
  Median time until the onset of stomatitis: 11 days
  Number of patients who discontinued treatment because of adverse events: Six patients
[5]; 13 patients enrolled
  Number of patients with stomatitis: 13
[5]; 13 patients, 20 and 40 mg
  Number of patients with grade 1 drug-induced interstitial pneumonitis: Four patients
[5]; 20 and 40 mg, first cycle
  Number of patients with dose-limiting toxicities: Two patients
[5]; [9]
  Anemia, drug-related adverse event, Grades 3–4, no. of patients: 4
  Anorexia, drug-related adverse event, Grades 1–2, no. of patients: 4
  Anorexia, drug-related adverse event, Grades 3–4, no. of patients: 1
  Constipation, drug-related adverse event, Grades 1–2, no. of patients: 4
  Fatigue, drug-related adverse event, Grades 1–2, no. of patients: 4
  Hypercholesterolemia, drug-related adverse event, Grades 1–2, no. of patients: 6
  Hyperglycemia, drug-related adverse event, Grades 1–2, no. of patients: 4
  Hyperglycemia, drug-related adverse event, Grades 3–4, no. of patients: 1
  Hypertriglyceridemia, drug-related adverse event, Grades 1–2, no. of patients: 9
  Hypoalbuminemia, drug-related adverse event, Grades 1–2, no. of patients: 5
  Interstitial pneumonitis, drug-related adverse event, Grades 1–2, no. of patients: 4
  Interstitial pneumonitis, drug-related adverse event, Grades 3–4, no. of patients: 0
  Leukopenia, drug-related adverse event, Grades 1–2, no. of patients: 3
  Leukopenia, drug-related adverse event, Grades 3–4, no. of patients: 1
  Loss of body weight, drug-related adverse event, Grades 1–2, no. of patients: 4
  Neutropenia, drug-related adverse event, Grades 1–2, no. of patients: 2
  Neutropenia, drug-related adverse event, Grades 3–4, no. of patients: 2
  Proteinuria, drug-related adverse event, Grades 1–2, no. of patients: 6
  Rash, drug-related adverse event, Grades 3–4, no. of patients: 1
  Stomatitis, drug-related adverse event, Grades 3–4, no. of patients: 1
  Thrombocytopenia, drug-related adverse event, Grades 1–2, no. of patients: 5
[5]; Grade 3 anorexia, 40 mg
  Time to onset of DLT: 23 days
[5]; Grade 3 stomatitis, 20 mg
  Time to onset of DLT: 8 days
[5]; Grade 3 vomiting, 40 mg
  Time to onset of DLT: 23 days
[5]; Level 1, 20 mg
  DLTs: Grade 3 stomatitis
  n/N, No. of patients with DLT/No. of patients at the dose level: 1/6^b
[5]; Level 2, 40 mg
  DLTs: Grade 3 anorexia; also recorded: Grade 3 vomiting
  n/N, No. of patients with DLT/No. of patients at the dose level: 1/6
[5]; [10]
  Incidence of hypercholesterolemia related to treatment: 46.2%
  Incidence of hypertriglyceridemia related to treatment: 69.2%
  Incidence of leucopenia: 30.8%
  Incidence of neutropenia: 30.8%
  Incidence of proteinuria related to treatment: 46.2%
  Incidence of skin rash related to treatment: 61.5%
  Incidence of stomatitis related to treatment: 100%
  Incidence of thrombocytopenia: 38.5%
[5]; dose level 2 (40 mg)
  Patients requiring a dose reduction: None
[5]; eight patients with other cancer types
  Interstitial pneumonitis among patients with other cancer types: three cases occurred among eight patients
[5]; five patients with NSCLC
  Interstitial pneumonitis among NSCLC patients: one of these five NSCLC patients
[5]; four patients
  Time of occurrence of interstitial pneumonitis after the start of treatment: 2–5 months
[5]; oral, once daily 5 days a week
  Tolerability, in words: well tolerated up to a dose of 40 mg
[6]; 13 patients, NSCLC and angiosarcoma
  Number of patients achieving a partial response: Two patients
[6]; 13 patients, one thymic cancer, four soft tissue sarcomas
  Number of patients with stable disease for ≥16 weeks: five patients
[6]; Patient 1, Osteosarcoma, 20 mg
  Duration of stable disease: 3.7 weeks
[6]; Patient 3, Thymic cancer, 20 mg
  Duration of stable disease: 16.3 weeks
[6]; Patient 5, Liposarcoma, 20 mg
  Duration of stable disease: 16.1 weeks
[6]; Patient 6, NSCLC (adenocarcinoma), 20 mg
  Duration of stable disease: 4.0 weeks
[6]; Patient 7, NSCLC (adenocarcinoma), 20 mg
  Duration of stable disease: 4.0 weeks
[6]; Patient 8, Osteosarcoma, 40 mg
  Duration of stable disease: 4.0 weeks
[6]; Patient 9, Liposarcoma, 40 mg
  Duration of stable disease: 17.3 weeks
[6]; Patient 10, Leiomyosarcoma, 40 mg
  Duration of stable disease: 16.3 weeks
[6]; Patient 11, Leiomyosarcoma, 40 mg
  Duration of stable disease: 17.1 weeks
[6]; Patient 13, Day 28, baseline 42 mm
  Longest tumor diameter on CT: 21 mm
[6]; both patients with partial response
  Time until the response: 28 days
[7]; Day 1, after administration of 20 mg
  Time whole blood concentration was below the quantitation limit (<0.2 ng/mL): 2 to 4 h
[7]; Day 1, after administration of 40 mg
  Time whole blood concentration was below the quantitation limit (<0.2 ng/mL): 1 to 2 h
[7]; once daily, 5 days a week
  Time for mean whole blood C trough to reach steady state: about 1 week
[7]; plasma vs whole blood concentration
  Blood-to-plasma ratio, in words: high blood-to-plasma ratio
[7]; whole blood
  Accumulation from Day 1 to Day 26 (AUC0–24 h, C max, C trough), in words: moderate accumulation
[7]; whole blood, 20 mg
  Accumulation ratio (Day 26/Day 1) AUC0–24 h, geometric mean ratio (90% confidence interval): 1.51 (1.14, 2.01)
  Accumulation ratio (Day 26/Day 1) C max, geometric mean ratio (90% confidence interval): 1.37 (0.959, 1.97)
  Accumulation ratio (Day 26/Day 1) C trough, geometric mean ratio (90% confidence interval): 2.02 (1.61, 2.52)
[7]; whole blood, 40 mg
  Accumulation ratio (Day 26/Day 1) AUC0–24 h, geometric mean ratio (90% confidence interval): 1.44 (1.05, 1.99)
  Accumulation ratio (Day 26/Day 1) C max, geometric mean ratio (90% confidence interval): 1.01 (0.674, 1.50)
  Accumulation ratio (Day 26/Day 1) C trough, geometric mean ratio (90% confidence interval): 1.76 (1.37, 2.25)
[7]; whole blood, Day 1, 20 and 40 mg
  Lag time for systemic absorption: 1 to 4 h
[7]; whole blood, Days 1 and 26
  Time at which C max was reached: approximately 4 h
[8]
  Antiproliferative activity, in words: antiproliferative activity against a broad range of human tumor cell lines
